# Assay results as given in ChEMBL document CHEMBL3596093, “Synthesis and antimicrobial evaluation of 5-aryl-1,2,4-triazole-3-thione derivatives containing a rhodanine moiety” (2015).
# Assays:
# Escherichia coli [1] = assay: Antibacterial activity against Escherichia coli CCARM 1356 after 24 hrs by two-fold serial dilution method; format: functional; conditions: CCARM 1356, 24 h
# How it was run: (§1)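 Strains grown to mid-log phase in Mueller-Hinton broth, then diluted 1000-fold in the same broth to about 10^5 CFU/mL. Compounds were made up as DMSO stocks and two-fold serially diluted from a final top concentration of 64 µg/mL. Incubation was 37 °C for 24 h. Growth was read as absorbance at 630 nm on a microplate reader. MIC assays were run in triplicate.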
# Staphylococcus aureus [2] = assay: Antibacterial activity against Staphylococcus aureus RN4220 after 24 hrs by two-fold serial dilution method; format: functional; conditions: RN4220, 24 h
# How it was run: (§2)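 Broth microdilution MIC. Bacteria grown to mid-log phase in Mueller-Hinton broth, diluted 1000-fold, about 10^5 CFU/mL. Compounds from DMSO stocks, two-fold serial dilution from a final 64 µg/mL. Incubation at 37 °C for 24 h. Growth read as absorbance at 630 nm on a microplate reader. Run in triplicate.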
# Escherichia coli [3] = assay: Antibacterial activity against Escherichia coli KCTC 1924 after 24 hrs by two-fold serial dilution method; format: functional; conditions: KCTC 1924, 24 h; how it was run: as §1
# Staphylococcus aureus [4] = assay: Bactericidal activity against quinolone-resistant Staphylococcus aureus CCARM 3519 after 24 hrs by agar plate method; format: functional; conditions: CCARM 3519, 24 h
# How it was run: (§3)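 5 µL from each well without visible growth plated on fresh Mueller-Hinton agar, then 37 °C for a further 24 h. MBC is the lowest concentration giving no visible colonies. Run in triplicate.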
# Staphylococcus aureus [5] = assay: Antibacterial activity against methicillin-resistant Staphylococcus aureus CCARM 3506 after 24 hrs by two-fold serial dilution method; format: functional; conditions: CCARM 3506, 24 h; how it was run: as §2
# Streptococcus mutans [6] = assay: Antibacterial activity against Streptococcus mutans 3065 after 24 hrs by two-fold serial dilution method; format: functional; conditions: Streptococcus mutans, 3065, 24 h; how it was run: as §1
# Staphylococcus aureus [7] = assay: Antibacterial activity against quinolone-resistant Staphylococcus aureus CCARM 3519 after 24 hrs by two-fold serial dilution method; format: functional; conditions: CCARM 3519, 24 h; how it was run: as §2
# Candida albicans = assay: Antifungal activity against Candida albicans 7535 after 24 hrs by two-fold serial dilution method; format: functional; conditions: Candida albicans, 7535, 24 h
# Staphylococcus aureus [8] = assay: Antibacterial activity against methicillin-resistant Staphylococcus aureus CCARM 3167 after 24 hrs by two-fold serial dilution method; format: functional; conditions: CCARM 3167, 24 h; how it was run: as §2
# Pseudomonas aeruginosa [9] = assay: Antibacterial activity against Pseudomonas aeruginosa 2004 after 24 hrs by two-fold serial dilution method; format: functional; conditions: Pseudomonas aeruginosa, 2004, 24 h; how it was run: as §1
# Salmonella typhimurium = assay: Antibacterial activity against Salmonella typhimurium 2421 after 24 hrs by two-fold serial dilution method; format: functional, Salmonella enterica subsp. enterica serovar Typhimurium; conditions: Salmonella enterica, 2421, 24 h; how it was run: as §1
# Streptococcus mutans [10] = assay: Bactericidal activity against Streptococcus mutans 3065 after 24 hrs by agar plate method; format: functional; conditions: Streptococcus mutans, 3065, 24 h
# How it was run: (§4)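 Samples of 5 µL from MIC wells with no visible growth were plated onto fresh Mueller-Hinton agar and incubated a further 24 h at 37 °C. MBC is the lowest concentration giving no visible colony growth on the agar. Assays were run in triplicate.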
# Pseudomonas aeruginosa [11] = assay: Antibacterial activity against Pseudomonas aeruginosa 2742 after 24 hrs by two-fold serial dilution method; format: functional; conditions: Pseudomonas aeruginosa, 2742, 24 h; how it was run: as §1
# Staphylococcus aureus [12] = assay: Antibacterial activity against Staphylococcus aureus KCTC 503 after 24 hrs by two-fold serial dilution method; format: functional; conditions: KCTC 503, 24 h; how it was run: as §1
# Staphylococcus aureus [13] = assay: Bactericidal activity against methicillin-resistant Staphylococcus aureus CCARM 3506 after 24 hrs by agar plate method; format: functional; conditions: CCARM 3506, 24 h; how it was run: as §3
# Staphylococcus aureus [14] = assay: Bactericidal activity against methicillin-resistant Staphylococcus aureus CCARM 3167 after 24 hrs by agar plate method; format: functional; conditions: CCARM 3167, 24 h; how it was run: as §3
# Staphylococcus aureus [15] = assay: Bactericidal activity against quinolone-resistant Staphylococcus aureus CCARM 3505 after 24 hrs by agar plate method; format: functional; conditions: CCARM 3505, 24 h; how it was run: as §3
# Staphylococcus aureus [16] = assay: Bactericidal activity against Staphylococcus aureus RN4220 after 24 hrs by agar plate method; format: functional; conditions: RN4220, 24 h; how it was run: as §4
# Staphylococcus aureus [17] = assay: Antibacterial activity against quinolone-resistant Staphylococcus aureus CCARM 3505 after 24 hrs by two-fold serial dilution method; format: functional; conditions: CCARM 3505, 24 h; how it was run: as §2
# Staphylococcus aureus [18] = assay: Antibacterial activity against Staphylococcus aureus KCTC 209 after 24 hrs by two-fold serial dilution method; format: functional; conditions: KCTC 209, 24 h; how it was run: as §1
# Staphylococcus aureus [19] = assay: Bactericidal activity against Staphylococcus aureus KCTC 503 after 24 hrs by agar plate method; format: functional; conditions: KCTC 503, 24 h; how it was run: as §3
# [20] = tested on: Staphylococcus aureus subsp. aureus RN4220; assay: Ratio of MBC to MIC for Staphylococcus aureus RN4220; format: functional
# How it was run: (§5)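 The ratio divides MBC by MIC for the same strain. MIC comes from two-fold broth microdilution in Mueller-Hinton broth (about 10^5 CFU/mL, 37 °C, 24 h, absorbance at 630 nm). MBC comes from subculturing 5 µL from clear wells onto Mueller-Hinton agar for another 24 h at 37 °C, taken as the lowest concentration with no colonies.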
# Escherichia coli [21] = assay: Ratio of MBC to MIC for Escherichia coli KCTC 1924; format: functional; how it was run: as §5
# Escherichia coli [22] = assay: Bactericidal activity against Escherichia coli KCTC 1924 after 24 hrs by agar plate method; format: functional; conditions: KCTC 1924, 24 h; how it was run: as §4
# Staphylococcus aureus [23] = assay: Ratio of MBC to MIC for Staphylococcus aureus KCTC 503; format: functional; how it was run: as §5
# Staphylococcus aureus [24] = assay: Bactericidal activity against Staphylococcus aureus KCTC 209 after 24 hrs by agar plate method; format: functional; conditions: KCTC 209, 24 h; how it was run: as §4
Compound,MIC (Escherichia coli [1]) [µg/mL],MIC (Staphylococcus aureus [2]) [µg/mL],MIC (Escherichia coli [3]) [µg/mL],MBC (Staphylococcus aureus [4]) [µg/mL],MIC (Staphylococcus aureus [5]) [µg/mL],MIC (Streptococcus mutans [6]) [µg/mL],MIC (Staphylococcus aureus [7]) [µg/mL],MIC (Candida albicans) [µg/mL],MIC (Staphylococcus aureus [8]) [µg/mL],MIC (Pseudomonas aeruginosa [9]) [µg/mL],MIC (Salmonella typhimurium) [µg/mL],MBC (Streptococcus mutans [10]) [µg/mL],MIC (Pseudomonas aeruginosa [11]) [µg/mL],MIC (Staphylococcus aureus [12]) [µg/mL],MBC (Staphylococcus aureus [13]) [µg/mL],MBC (Staphylococcus aureus [14]) [µg/mL],MBC (Staphylococcus aureus [15]) [µg/mL],MBC (Staphylococcus aureus [16]) [µg/mL],MIC (Staphylococcus aureus [17]) [µg/mL],MIC (Staphylococcus aureus [18]) [µg/mL],also measured
O=C(O)[C@H](Cc1ccccc1)N1C(=O)/C(=C/c2ccc(/C=N/n3c(-c4ccc(Cl)cc4)n[nH]c3=S)cc2)SC1=S,> 128,8,> 128,128,16,16,16,> 64,8,> 128,> 128,32,> 128,16,128,64,64,16,16,> 64,MBC (Staphylococcus aureus [19]): 128 µg/mL; Ratio [20]: 2
Cc1ccccc1-c1n[nH]c(=S)n1/N=C/c1ccc(/C=C2\SC(=S)N([C@@H](Cc3ccccc3)C(=O)O)C2=O)cc1,> 128,16,64,> 128,16,8,16,> 64,16,> 128,> 128,16,> 128,16,64,32,64,64,16,> 64,Ratio (Escherichia coli [21]): <=4; MBC (Escherichia coli [22]): 64 µg/mL; MBC (Staphylococcus aureus [19]): 32 µg/mL; Ratio (Staphylococcus aureus [23]): <=4
O=C(O)CN1C(=O)/C(=C/c2ccc(/C=N/n3c(-c4ccccc4Br)n[nH]c3=S)cc2)SC1=S,> 128,64,64,> 256,> 64,> 64,64,> 64,64,> 128,> 128,–,> 128,> 64,–,256,–,> 256,> 64,> 64,Ratio (Escherichia coli [21]): <=4; MBC (Escherichia coli [22]): 256 µg/mL
O=C1NC(=S)S/C1=C\c1ccc(/C=N/n2c(-c3ccccc3)n[nH]c2=S)cc1,> 128,32,32,> 256,32,16,32,> 64,32,> 128,> 128,> 128,> 128,32,> 256,> 256,> 256,> 256,32,64,MBC (Staphylococcus aureus [24]): > 256 µg/mL; Ratio (Escherichia coli [21]): <=4; MBC (Escherichia coli [22]): 128 µg/mL; MBC (Staphylococcus aureus [19]): > 256 µg/mL
